Data reported in ChEMBL document CHEMBL1144526, “Isoindolo[2,1-c]benzo[1,2,4]triazines: a new ring system with antiproliferative activity” (2007).
Blank lines part the entries; values can stand above or below the molecule they belong to.

How the values were obtained:
Format in all cases: functional
[1] = Growth inhibition of human NCI-50 cells; settings: NCI full human tumour cell panel
Summary of the method: (§1)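 NCI full human tumour cell panel covering leukemia, melanoma, lung, colon, renal, ovarian, breast, prostate and CNS subpanels. Five concentrations at 10-fold dilution were used: 10^-4, 10^-5, 10^-6, 10^-7 and 10^-8 M. GI50, the concentration giving 50% inhibition of net cell growth, was determined for each cell line.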

[2] = tested on: EKVX; test: Growth inhibition of human EKVX cells; summary of the method: as §1
[3] = tested on: LOX IMVI; test: Growth inhibition of human LOX IMVI cells; summary of the method: as §1
[4] = tested on: BT-549; test: Growth inhibition of human BT549 cells; summary of the method: as §1
[5] = tested on: M14; test: Growth inhibition of human M14 cells; summary of the method: as §1
[6] = tested on: NCI-H460; test: Antiproliferative activity against human NCI-H460 cells at 100 uM after 48 hrs
[7] = tested on: MCF7; test: Growth inhibition of human MCF7 cells; summary of the method: as §1
[8] = tested on: A549; test: Growth inhibition of human A549 cells; summary of the method: as §1
[9] = tested on: OVCAR-8; test: Growth inhibition of human OVCAR8 cells; summary of the method: as §1
[10] = tested on: MCF7; test: Antiproliferative activity against human MCF7 cells at 100 uM after 48 hrs
[11] = tested on: COLO 205; test: Growth inhibition of human COLO205 cells; summary of the method: as §1
[12] = tested on: SF-268; test: Antiproliferative activity against human SF268 cells at 100 uM after 48 hrs
[13] = tested on: NCI-H522; test: Growth inhibition of human NCI-522 cells; summary of the method: as §1
[14] = tested on: MOLT-4; test: Growth inhibition of human MOLT4 cells; summary of the method: as §1
[15] = tested on: SR; test: Growth inhibition of human SR cells; summary of the method: as §1

- GI50 [4]: 12 µM
- GI50 [7]: 14.1 µM
- GI50 [8]: 13.5 µM
- GI50 [9]: 11.2 µM
- GI50 [11]: 9.33 µM
SMILES: N#Cc1c2ccccc2c2nnc3ccccc3n12
- GI50 [1]: 33.9 µM
- GI50 [2]: 12.6 µM
- GI50 [3]: 6.46 µM
- GI50 [5]: 14.8 µM
- Activity [6]: 21%
- Activity [10]: 26%
- Activity [12]: 95%

SMILES: Cc1cccc2nnc3c4ccccc4c(C#N)n3c12
- Activity [6]: 50%
- Activity [10]: 69%
- Activity [12]: 88%

SMILES: Cc1cccc2c1nnc1c3ccccc3c(C#N)n21
- Activity [6]: 118%
- Activity [10]: 72%
- Activity [12]: 105%

SMILES: COc1ccc2c(c1)nnc1c3ccccc3c(C#N)n21
- Activity [6]: 86%
- Activity [10]: 63%
- Activity [12]: 104%

SMILES: Cc1cc2nnc3c4ccccc4c(C#N)n3c2cc1C
- Activity [6]: 48%
- Activity [10]: 76%
- Activity [12]: 76%

SMILES: N#Cc1c2ccccc2c2nnc3cc(Cl)c(Cl)cc3n12
- GI50 [1]: 49 µM
- Activity [6]: 17%
- Activity [10]: 80%
- Activity [12]: 68%

SMILES: N#Cc1c2ccccc2c2nnc3cc(Cl)ccc3n12
- Activity [6]: 109%
- Activity [10]: 109%
- Activity [12]: 114%

SMILES: N#Cc1c2ccccc2c2nnc3ccc(Cl)cc3n12
- Activity [6]: 61%
- Activity [10]: 51%
- Activity [12]: 86%

- GI50 [7]: 10.7 µM
SMILES: N#Cc1c2ccccc2c2nnc3cc(C(F)(F)F)ccc3n12
- GI50 [1]: 53.7 µM
- Activity [6]: 6%
- Activity [10]: 65%
- Activity [12]: 82%

- GI50 [14]: 10.5 µM
SMILES: N#Cc1c2ccccc2c2nnc3ccc(C(F)(F)F)cc3n12
- GI50 [1]: 34.7 µM
- GI50 [13]: 17 µM
- GI50 [2]: ≤ 0.01 µM
- Activity [6]: 8%
- GI50 [15]: 0.214 µM
- Activity [10]: 83%
- Activity [12]: 96%
